Data set [1] deals with T1, Cytochrome P450 11B1, mitochondrial (Homo sapiens, UniProt P15538).
T1 sequence (P15538 whole entry): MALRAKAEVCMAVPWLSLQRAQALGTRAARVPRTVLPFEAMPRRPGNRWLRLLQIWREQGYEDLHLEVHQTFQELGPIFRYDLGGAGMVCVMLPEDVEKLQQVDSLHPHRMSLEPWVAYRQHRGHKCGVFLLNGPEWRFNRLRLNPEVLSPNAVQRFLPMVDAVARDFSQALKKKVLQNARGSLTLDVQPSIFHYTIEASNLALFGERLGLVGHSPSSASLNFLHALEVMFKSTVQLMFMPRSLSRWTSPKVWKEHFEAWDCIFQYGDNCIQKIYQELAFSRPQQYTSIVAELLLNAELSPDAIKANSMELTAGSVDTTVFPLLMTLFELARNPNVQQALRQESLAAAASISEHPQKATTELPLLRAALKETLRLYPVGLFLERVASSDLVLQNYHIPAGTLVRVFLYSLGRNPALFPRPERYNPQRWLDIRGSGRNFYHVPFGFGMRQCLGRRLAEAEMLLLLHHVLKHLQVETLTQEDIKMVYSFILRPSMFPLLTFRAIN
Nature of the data set: Inhibition of human CYP11B1 expressed in V79 cells assessed as cortisol level after 3 hrs by HTRF assay in presence of 250 nM 11-deoxycortisol. Format: cell-based.

Data set [2] in a line: Half life in Sprague-Dawley rat at 2 mg/kg, po administered through gavage by LC/MS/MS method. The class given is ADME, organism-based. As to conditions: in vivo.
Data set [3] in a line: Lipophilicity, log D of the compound by HPLC. The class given is physicochemical. The method, boiled down:
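Lipophilicity determined experimentally by HPLC.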

For data set [4], the system named is Rattus norvegicus. Nature of the data set: Dose normalized AUC in Sprague-Dawley rat at 2 mg/kg, po administered through gavage. Format: ADME, organism-based. To be noted: in vivo.
Data set [5] is described as follows: Intrinsic clearance in Sprague-Dawley rat liver microsomes by LC/MS method. Format: ADME. As to conditions: read-out: CLH.
Data set [6] is described as follows: Plasma clearance in Sprague-Dawley rat at 2 mg/kg, po administered through gavage by LC/MS/MS method. Format: ADME, organism-based.
Data set [7] can be described thus: Oral bioavailability in Sprague-Dawley rat at 2 mg/kg administered through gavage. The class given is ADME, organism-based. As to conditions: in vivo.
Data set [8] in a line: Plasma protein binding in Sprague-Dawley rat. Format: ADME, cell-free.
Data set [9] has as its target T2, Cytochrome P450 11B2, mitochondrial (Homo sapiens, UniProt P19099).
T2 sequence (P19099 whole entry): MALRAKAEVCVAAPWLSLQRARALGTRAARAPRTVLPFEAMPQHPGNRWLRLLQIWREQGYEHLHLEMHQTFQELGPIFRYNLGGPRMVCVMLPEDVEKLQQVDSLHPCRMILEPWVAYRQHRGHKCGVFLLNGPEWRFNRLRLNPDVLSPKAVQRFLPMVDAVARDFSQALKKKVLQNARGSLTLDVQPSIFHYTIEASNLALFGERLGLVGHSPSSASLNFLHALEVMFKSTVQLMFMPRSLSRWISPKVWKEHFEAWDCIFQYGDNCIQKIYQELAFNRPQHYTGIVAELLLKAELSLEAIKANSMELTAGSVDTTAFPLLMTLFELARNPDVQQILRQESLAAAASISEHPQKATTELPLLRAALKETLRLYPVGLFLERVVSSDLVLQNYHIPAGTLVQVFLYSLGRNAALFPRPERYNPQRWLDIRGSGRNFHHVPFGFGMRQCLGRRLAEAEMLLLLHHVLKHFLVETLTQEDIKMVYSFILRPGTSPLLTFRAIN
Nature of the data set: Inhibition of human CYP11B2 expressed in V79 cells assessed as aldosterone level after 3 hrs by HTRF assay in presence of 125 nM 11-deoxycorticosterone. The class given is cell-based.

The species named for data set [10] is Homo sapiens. Nature of the data set: Selectivity index, ratio IC50 for human CYP11B1 to IC50 for human CYP11B2. Summed up:
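Ratio of human CYP11B1 IC50 to human CYP11B2 IC50; each IC50 calculated from n ≥ 2 determinations.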

pIC50: −log10 of the molar value. Some results are limits rather than exact numbers.

`CC(C)(O)c1cncc(-c2ccc3c(c2)CCc2nnc(C(F)(F)F)n2-3)c1`: the pIC50 is 5.83 in [1] and 6.28 in data set [9]. Also, in data set [2], the half-life was 174 min. In data set [3], this molecule came in with a logD of 1.5. Also, the AUC/dose in [4] turned out to be 3.87 µM·kg·h/mg. Also, the CLint scaled in data set [5] was under 20 mL/min/kg. Moreover, the CL/F in [6] worked out at 10 mL/min/kg. Besides, in data set [7], the bioavailability was 83%. For the same molecule, in data set [8], the fraction unbound was 0.997. Besides, the Ratio IC50 in [10] is 3.

Values taken from ChEMBL document CHEMBL3621164, “Discovery of Triazole CYP11B2 Inhibitors with in Vivo Activity in Rhesus Monkeys” (ACS Med Chem Lett, 2015).
